Assay results reported in PMC10824694 (Blood Advances, 2023).

Key:
[1] = test system: HL-60(TB); assay: cells; format: cell-based; settings: Homo sapiens, HL-60, 72 h
[2] = test system: NCI-H460; assay: cells; format: cell-based; settings: Homo sapiens, NCI-H460, 72 h
[3] = test system: RPMI-8226; assay: cells; format: cell-based; settings: Homo sapiens, RPMI-8226, 72 h
[4] = test system: Namalwa; assay: cells; format: cell-based; settings: Homo sapiens, 72 h
[5] = test system: RXF 393; assay: cells; format: cell-based; settings: Homo sapiens, RXF 393, 72 h
[6] = test system: BxPC3; assay: cells; format: cell-based; settings: Homo sapiens, BXPC-3, 72 h
[7] = test system: EKVX; assay: cells; format: cell-based; settings: Homo sapiens, 72 h
[8] = test system: DHL6; assay: cells; format: cell-based; settings: Homo sapiens, 72 h
[9] = test system: HCC-2998; assay: cells; format: cell-based; settings: Homo sapiens, HCC 2998, 72 h
[10] = test system: UACC-62; assay: cells; format: cell-based; settings: Homo sapiens, UACC-62, 72 h
[11] = test system: JB6; assay: cells; format: cell-based; settings: Homo sapiens, JB6, 72 h
[12] = Mouse pharmacokinetics study; format: in vivo
How it was run: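 Plasma concentration–time profiles were obtained after each route. Absolute oral bioavailability was calculated from the IV and oral data.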

[13] = test system: H9-derived xenografted tumors; assay: H9 xenograft T-cell lymphoma model in NSG mice; format: in vivo, mouse; settings: oral gavage daily 14 days, BBM 50 mg/kg, PA4 5-15 mg/kg per day
How it was run: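 Female 8-week-old NSG mice received 5×10^6 H9 cells in PBS subcutaneously in the right flank. At a tumour volume of ~30 mm³ (day 16), mice were randomised into 5 groups (n = 5 each): PBS 100 μL, or test compound in PBS, given daily by oral gavage for 14 days. Body weight and tumours were measured 3 times weekly. Mice were euthanised on day 30.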

[14] = test system: K-562; assay: cells; format: cell-based; settings: Homo sapiens, K562, 72 h
[15] = test system: Mutu; assay: cells; format: cell-based; settings: Homo sapiens, 72 h
[16] = test system: T-47D; assay: cells; format: cell-based; settings: Homo sapiens, T47D, 72 h
[17] = test system: 786-0; assay: cells; format: cell-based; settings: Homo sapiens, 786-0, 72 h
[18] = test system: SN12C; assay: cells; format: cell-based; settings: Homo sapiens, 72 h
[19] = test system: MDA-MB-231/ATCC; assay: cells; format: cell-based; settings: Homo sapiens, MDA-MB-231, 72 h
[20] = test system: NCI/ADR-RES; assay: cells; format: cell-based; settings: Homo sapiens, 72 h
[21] = test system: SNB-75; assay: cells; format: cell-based; settings: Homo sapiens, SNB-75, 72 h
[22] = test system: UACC-257; assay: cells; format: cell-based; settings: Homo sapiens, UACC-257, 72 h
[23] = test system: HOP-62; assay: cells; format: cell-based; settings: Homo sapiens, HOP-62, 72 h
[24] = test system: MCF7; assay: cells; format: cell-based; settings: Homo sapiens, MCF7, 72 h
[25] = test system: NCI-H226; assay: cells; format: cell-based; settings: Homo sapiens, NCI-H226, 72 h
[26] = test system: OVCAR-5; assay: cells; format: cell-based; settings: Homo sapiens, OVCAR-5, 72 h
[27] = test system: A549/ATCC; assay: cells; format: cell-based; settings: Homo sapiens, A549, 72 h
[28] = test system: ACHN; assay: cells; format: cell-based; settings: Homo sapiens, 72 h
[29] = test system: HS 578T; assay: cells; format: cell-based; settings: Homo sapiens, 72 h
[30] = test system: CaPan2; assay: cells; format: cell-based; settings: Homo sapiens, Capan-2, 72 h
[31] = test system: MDA-MB-468; assay: cells; format: cell-based; settings: Homo sapiens, MDA-MB-468, 72 h
[32] = test system: SK-MEL-28; assay: cells; format: cell-based; settings: Homo sapiens, SK-MEL-28, 72 h
[33] = test system: MALME-3M; assay: cells; format: cell-based; settings: Homo sapiens, 72 h
[34] = test system: HCT-116; assay: cells; format: cell-based; settings: Homo sapiens, HCT-116, 72 h
[35] = test system: A498; assay: cells; format: cell-based; settings: Homo sapiens, A498, 72 h
[36] = test system: HCT-15; assay: cells; format: cell-based; settings: Homo sapiens, HCT-15, 72 h
[37] = test system: M14; assay: cells; format: cell-based; settings: Homo sapiens, M14, 72 h
[38] = test system: SW-620; assay: cells; format: cell-based; settings: Homo sapiens, SW-620, 72 h
[39] = test system: OVCAR-8; assay: cells; format: cell-based; settings: Homo sapiens, OVCAR-8, 72 h
[40] = test system: Panc1; assay: cells; format: cell-based; settings: Homo sapiens, PANC-1, 72 h
[41] = test system: SF-539; assay: cells; format: cell-based; settings: Homo sapiens, SF-539, 72 h
[42] = test system: COLO 205; assay: cells; format: cell-based; settings: Homo sapiens, COLO 205, 72 h
[43] = test system: SF-295; assay: cells; format: cell-based; settings: Homo sapiens, SF-295, 72 h
[44] = test system: NCI-H522; assay: cells; format: cell-based; settings: Homo sapiens, NCI-H522, 72 h
[45] = test system: 371-kinase panel; assay: Kinome screening, HotSpot assay platform; format: biochemical; settings: 10 μM, panel of 371 kinases
How it was run: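 The HotSpot platform was run against a 371-kinase panel with test compounds at 1 µM and 10 µM. A hit was a kinase whose activity was inhibited by ≥50%.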

[46] = test system: HOP-92; assay: cells; format: cell-based; settings: Homo sapiens, HOP-92, 72 h
[47] = test system: MDA-MB-435; assay: cells; format: cell-based; settings: Homo sapiens, MDA-MB-435, 72 h
[48] = test system: LOX IMVI; assay: cells; format: cell-based; settings: Homo sapiens, 72 h
[49] = test system: MOLT-4; assay: cells; format: cell-based; settings: Homo sapiens, MOLT-4, 72 h
[50] = test system: U251; assay: cells; format: cell-based; settings: Homo sapiens, U-251, 72 h
[51] = test system: SK-OV-3; assay: cells; format: cell-based; settings: Homo sapiens, SK-OV-3, 72 h
[52] = test system: OVCAR-3; assay: cells; format: cell-based; settings: Homo sapiens, OVCAR-3, 72 h
[53] = test system: SK-MEL-2; assay: cells; format: cell-based; settings: Homo sapiens, SK-MEL-2, 72 h
[54] = test system: SK-MEL-5; assay: cells; format: cell-based; settings: Homo sapiens, SK-MEL-5, 72 h
[55] = test system: Rael; assay: cells; format: cell-based; settings: Homo sapiens, 72 h
[56] = test system: FG; assay: cells; format: cell-based; settings: Homo sapiens, 72 h
[57] = test system: SF-268; assay: cells; format: cell-based; settings: Homo sapiens, SF-268, 72 h
[58] = test system: DU-145; assay: cells; format: cell-based; settings: Homo sapiens, DU-145, 72 h
[59] = test system: NCI-H23; assay: cells; format: cell-based; settings: Homo sapiens, NCI-H23, 72 h
[60] = test system: CCRF-CEM; assay: cells; format: cell-based; settings: Homo sapiens, 72 h
[61] = test system: OVCAR-4; assay: cells; format: cell-based; settings: Homo sapiens, OVCAR-4, 72 h
[62] = test system: H9; assay: cells; format: cell-based; settings: Homo sapiens, H9, 72 h
[63] = test system: SR; assay: cells; format: cell-based; settings: Homo sapiens, 72 h
[64] = test system: PC-3; assay: cells; format: cell-based; settings: Homo sapiens, PC-3, 72 h
[65] = test system: CAKI-1; assay: cells; format: cell-based; settings: Homo sapiens, CAKI-1, 72 h
[66] = test system: BT-549; assay: cells; format: cell-based; settings: Homo sapiens, BT-549, 72 h
[67] = test system: UO-31; assay: cells; format: cell-based; settings: Homo sapiens, UO-31, 72 h
[68] = test system: HT29; assay: cells; format: cell-based; settings: Homo sapiens, HT-29, 72 h
[69] = molecular target: T1, CAMKIIγ (Homo sapiens, UniProt Q13555); assay: Cellular thermal shift assay; format: cell-based; settings: H9 cells, 5 μM, 1 hour; vs DMSO
Target sequence in this assay (Q13555 whole entry): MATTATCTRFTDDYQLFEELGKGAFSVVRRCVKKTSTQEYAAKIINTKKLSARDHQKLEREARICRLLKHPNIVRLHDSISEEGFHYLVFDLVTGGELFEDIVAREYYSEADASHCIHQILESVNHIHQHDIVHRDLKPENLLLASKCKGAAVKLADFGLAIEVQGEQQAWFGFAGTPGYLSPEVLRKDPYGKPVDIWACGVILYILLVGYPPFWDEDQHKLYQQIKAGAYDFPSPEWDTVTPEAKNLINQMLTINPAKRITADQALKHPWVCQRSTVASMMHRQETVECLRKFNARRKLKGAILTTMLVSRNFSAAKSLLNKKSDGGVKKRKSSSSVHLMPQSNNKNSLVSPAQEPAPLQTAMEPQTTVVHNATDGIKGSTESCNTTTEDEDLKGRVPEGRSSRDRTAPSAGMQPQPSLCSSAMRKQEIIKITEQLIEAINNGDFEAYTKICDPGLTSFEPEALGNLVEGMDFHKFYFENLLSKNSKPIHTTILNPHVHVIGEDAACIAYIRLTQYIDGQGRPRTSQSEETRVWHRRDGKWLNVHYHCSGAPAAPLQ

[70] = test system: KM12; assay: cells; format: cell-based; settings: Homo sapiens, KM12, 72 h
[71] = molecular target: T1, CAMKIIγ; assay: nano-DSF assay with purified CAMKIIγ protein; format: binding; settings: in words
Target sequence in this assay (Q13555 14-272 limits assumed): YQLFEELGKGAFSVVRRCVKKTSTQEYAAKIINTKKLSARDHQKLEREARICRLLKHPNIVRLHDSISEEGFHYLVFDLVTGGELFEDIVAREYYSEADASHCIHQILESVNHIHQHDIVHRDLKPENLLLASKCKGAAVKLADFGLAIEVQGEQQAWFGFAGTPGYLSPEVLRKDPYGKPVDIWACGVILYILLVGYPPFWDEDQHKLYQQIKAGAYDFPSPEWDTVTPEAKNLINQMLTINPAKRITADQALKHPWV

[72] = test system: SNB-19; assay: cells; format: cell-based; settings: Homo sapiens, SNB-19, 72 h
[73] = test system: NCI-H322M; assay: cells; format: cell-based; settings: Homo sapiens, 72 h
[74] = test system: TK-10; assay: cells; format: cell-based; settings: Homo sapiens, TK-10, 72 h

COc1cc2c3cc1Oc1c(OC)c(OC)cc4c1[C@@H](Cc1ccc(O)c(c1)Oc1ccc(cc1)C[C@@H]3N(C)CC2)N(C)CC4 [BBM, berbamine]
IC50 [1]: 5.98 µM | IC50 [2]: 20.5 µM | IC50 [3]: 7.83 µM | IC50 [4]: 20.7 µM | IC50 [5]: 16.9 µM | IC50 [6]: 31.9 µM | IC50 [7]: 6.38 µM | IC50 [8]: 15.9 µM | IC50 [9]: 5.61 µM | IC50 [10]: 19.2 µM | IC50 [11]: 2120 nM | time detected in blood after oral administration ([12]; male Institute of Cancer Research mice): 5 min | area under the curve ([12]; male Institute of Cancer Research mice, plasma): 8478 ± 1150 | bioavailability ([12]; male, ICR (Institute of Cancer Research), mouse, plasma, po): 44.8% | body weight [13]: did not reduce body weight | IC50 [14]: 5.11 µM | IC50 [15]: 4.64 µM | IC50 [16]: 15.7 µM | IC50 [17]: 8.48 µM | IC50 [18]: 41.8 µM | IC50 [19]: 14.2 µM | IC50 [20]: 24.8 µM | IC50 [21]: 17.6 µM | IC50 [22]: 6.5 µM | IC50 [23]: 23.8 µM | IC50 [24]: 9.93 µM | IC50 [25]: 34.6 µM | IC50 [26]: 9.88 µM | IC50 [27]: 18.7 µM | IC50 [28]: 20.8 µM | IC50 [29]: 12.4 µM | IC50 [30]: 59.1 µM | IC50 [31]: 10.4 µM | IC50 [32]: 15.4 µM | IC50 [33]: 9.82 µM | IC50 [34]: 10.2 µM | IC50 [35]: 6.97 µM | IC50 [36]: 11 µM | IC50 [37]: 13.1 µM | IC50 [38]: 12.4 µM | IC50 [39]: 14.6 µM | IC50 [40]: 24.8 µM | IC50 [41]: 5.25 µM | IC50 [42]: 16 µM | IC50 [43]: 13.3 µM | IC50 [44]: 21.3 µM | number of kinases whose activity was reduced by >50% [45]: none | IC50 [46]: 12.7 µM | IC50 [47]: 13.5 µM | IC50 [48]: 23 µM | IC50 [49]: 10.7 µM | IC50 [50]: 10.7 µM | IC50 [51]: 13.4 µM | IC50 [52]: 12.3 µM | IC50 [53]: 16 µM | IC50 [54]: 9.9 µM | IC50 [55]: 5.87 µM | IC50 [56]: 32.6 µM | IC50 [57]: 13.8 µM | IC50 [58]: 27.7 µM | IC50 [59]: 14.9 µM | IC50 [60]: 11.4 µM | IC50 [61]: 15.1 µM | IC50 [62]: 4.67 µM | IC50 [63]: 5.14 µM | IC50 [64]: 7.94 µM | IC50 [65]: 14.2 µM | IC50 [66]: 8.64 µM | IC50 [67]: 9.61 µM | IC50 [68]: 6.56 µM | CAMKIIγ degradation temperature (CETSA) [69]: did not shift the degradation temperature | IC50 [70]: 17.3 µM | change of melting temperature of CAMKIIγ protein [71]: did not significantly change the melting temperature | IC50 [72]: 16.2 µM | IC50 [73]: 20 µM | IC50 [74]: 35.8 µM
